Measured values as given in ChEMBL document CHEMBL5038579, “Structure-Guided Development of Potent Benzoylurea Inhibitors of BCL-XL and BCL-2” (J Med Chem, 2021).
The source made the active and inactive calls. The rule behind the calls is not given here.

Assays:
[1] = Inhibition of GST tagged human BCL-XL deltaC25 using biotin-DLRPEIRIAQELRIZIGDEFNETYTRR as substrate […] measured after 4 hrs by AlphaSCREEN assay
[2] = Inhibition of GST tagged human/mouse chimeric MCL-1 using biotin-DLRPEIRIAQELRIZIGDEFNETYTRR as substrate incubated for 40 mins followed by substrate addition measured after 4 hrs by AlphaSCREEN assay
[3] = Inhibition of GST tagged human BCL-XL deltaC25 by surface plasmon resonance assay
[4] = Inhibition of human BCL-2 deltaC22 by surface plasmon resonance assay
Summary of the method: (§1)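 Biacore solution competition. Protein (10 nM) preincubated 2 h with compound (12.5−0.0001 μM, 10-step half-log series) in HEPES running buffer pH 7.4 with EDTA and 0.005% Tween 20. Injected over a CM5 chip carrying wild-type or inert mBIM BH3 peptide. IC₅₀ by nonlinear curve fit. GST tag removed from BCL-XL and MCL-1 before use.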

[5] = Inhibition of human BCL-W deltaC23 C29S/A128E mutant by surface plasmon resonance assay; summary of the method: as §1
[6] = Inhibition of GST tagged human/mouse chimeric MCL-1 by surface plasmon resonance assay
[7] = test system: MEF; assay: Cytotoxicity against MCL deficient mouse embryonic fibroblast cells assessed as reduction in cell viability in presence of 1 % fetal calf serum measured after 24 hrs by propidium iodide staining based flow cytometric analysis; type: functional
Summary of the method: (§2)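 MEFs (WT, MCL-1−/−, MCL-1−/−/BAX−/−/BAK−/−) seeded at 1 × 10⁴ cells/well in FMA medium with 1% FCS, 24 h before dosing. Four-point dilutions: 0.168−0.00005 μM for ABT-737, 25−3.13 μM for others; final DMSO 0.2%, duplicate wells, 24 h. Cells stained with PI, flow cytometry on 1000 events. PI-negative fraction normalized to DMSO vehicle; EC₅₀ by nonlinear regression, mean ± SEM of three experiments.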

[8] = test system: MEF; assay: Cytotoxicity against wild type mouse embryonic fibroblast cells assessed as reduction in cell viability in presence of 1 % fetal calf serum measured after 24 hrs propidium iodide staining based flow cytometric analysis; type: functional; summary of the method: as §2
[9] = test system: MEF; assay: Cytotoxicity against MCL-1/BAX/BAK deficient mouse embryonic fibroblast cells assessed as reduction in cell viability in presence of 1 % fetal calf serum measured after 24 hrs propidium iodide staining based flow cytometric analysis; type: functional; summary of the method: as §2
[10] = test system: MEF; assay: Cytotoxicity against MCL-1deficient MEF cells assessed as release of cytochrome c from mitochondria at 2.5 uM FACS analysis; type: functional, Mus musculus
Summary of the method: (§3)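 MEFs at 1.5 × 10⁵ cells/well in FMA medium with 1% FCS, 3 h rest, then compounds for 18 h (final DMSO 0.25%) beside a vehicle control. Cells permeabilized with 0.025% digitonin on ice for 5 min, then fixed in 1% paraformaldehyde. Stained with anti-cytochrome c (1:100) and a PE secondary in saponin buffer. FL2 read on 10 000 events for % cells with low cytochrome c. Four experiments; multiple unpaired t test (Holm−Sidak, α = 0.01).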

[11] = Inhibition of mouse A1 deltaC20 P10K/C113S mutant by surface plasmon resonance assay; summary of the method: as §1
[12] = test system: MEF; assay: Cytotoxicity against mouse embryonic fibroblast cells assessed as reduction in cell viability in presence of 10 % fetal calf serum measured after 24 hrs propidium iodide staining based flow cytometric analysis; type: functional
[13] = test system: COLO 205; assay: Cytotoxicity against BCL-XL dependent human COLO205 cells assessed as reduction in cell viability measured after 48 hrs by CellTitre-Glo assay; type: functional, cell-based
Summary of the method: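 COLO205 cells (WT or BAK−/−/BAX−/−), kept in RPMI-1640 with 10% FCS, seeded at 3 × 10³ cells/well in medium with 10 or 1% FCS. Dosed one day later with six-point serial dilutions (0.0003−10 μM 1:8 for BH3 mimetics; 0.1−25 μM 1:3 for benzoylureas). Viability normalized to matched DMSO vehicle; EC₅₀ by curve fit.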

[14] = test system: MEF; assay: Cytotoxicity against MCL-1deficient MEF cells assessed as release of cytochrome c from mitochondria at 25 uM FACS analysis; type: functional, Mus musculus; summary of the method: as §3
[15] = test system: MEF; assay: Cytotoxicity against wild type MEF cells assessed as release of cytochrome c from mitochondria FACS analysis; type: functional, cell-based; details: Mus musculus; summary of the method: as §3
[16] = test system: MEF; assay: Cytotoxicity against MCL-1/BAX/BAK deficient MEF cells assessed as release of cytochrome c from mitochondria by FACS analysis; type: functional, cell-based; details: Mus musculus; summary of the method: as §3

| IC50 [1] | IC50 [2] | IC50 [3] | IC50 [4] | IC50 [5] | IC50 [6] | IC50 [11] | SMILES | other results |
| --- | --- | --- | --- | --- | --- | --- | --- | --- |
| > 100 µM | > 100 µM |  |  |  |  |  | COC(=O)[C@H](CSCc1ccccc1)NC(=O)N(Cc1ccc(C)cc1)C(=O)c1ccc(-c2ccccc2)cc1 |  |
| 0.19 µM | 6.1 µM | 0.42 µM | 9.4 µM | > 12.5 µM | > 12.5 µM | 6.8 µM | Cc1ccc(CN(C(=O)N[C@@H](CS(=O)(=O)CC23CC4CC(CC(C4)C2)C3)C(=O)O)C(=O)c2ccc(-c3ccccc3)cc2)cc1 |  |
| 13.1 µM | 44 µM |  |  |  |  |  | CSC[C@H](NC(=O)N(Cc1ccc(C)cc1)C(=O)c1ccc(-c2ccccc2)cc1)C(=O)O |  |
| > 100 µM | > 100 µM |  |  |  |  |  | Cc1ccc(CN(C(=O)NCCSCc2ccccc2)C(=O)c2ccc(-c3ccccc3)cc2)cc1 |  |
| 0.04 µM | 1.8 µM | 0.044 µM | 0.107 µM | > 12.5 µM | > 12.5 µM | 5.9 µM | Cc1ccc(CN(C(=O)N[C@@H](CS(=O)(=O)CC23CC4CC(CC(C4)C2)C3)C(=O)O)C(=O)c2ccc3c(c2)CCN(Cc2ccccc2-c2ccc(Cl)cc2)C3)cc1 |  |
| 1.09 µM | 8 µM |  |  |  |  |  | Cc1ccc(CN(C(=O)N[C@@H](CCCc2ccccc2)C(=O)O)C(=O)c2ccc(-c3ccccc3)cc2)cc1 |  |
| 0.04 µM | 1.8 µM | 0.041 µM | 0.018 µM | 6.8 µM | > 12.5 µM | 4.6 µM | Cc1ccc(CN(C(=O)N[C@@H](CS(=O)(=O)CC2CCCCC2)C(=O)O)C(=O)c2ccc3c(c2)CCN(Cc2ccccc2-c2ccc(Cl)cc2)C3)cc1 | EC50 [7]: 19.2 µM; Activity [8]: inactive; Activity [9]: inactive; Activity [12]: inactive; Activity [13]: inactive; Activity [14]: 30%; Activity [15]: inactive; Activity [16]: inactive |
| 0.21 µM | 2 µM | 0.24 µM | 0.152 µM | 10 µM | > 12.5 µM | 4.6 µM | Cc1ccc(CN(C(=O)N[C@@H](CSCc2ccccc2)C(=O)O)C(=O)c2ccc3c(c2)CCN(Cc2ccccc2-c2ccc(Cl)cc2)C3)cc1 |  |

More lines, now with the values behind:

| SMILES | IC50 [1] | IC50 [2] | IC50 [3] | IC50 [4] | IC50 [5] | IC50 [6] | IC50 [11] | other results |
| --- | --- | --- | --- | --- | --- | --- | --- | --- |
| CN(C)CC[C@H](CSc1ccccc1)Nc1ccc(S(=O)(=O)NC(=O)c2ccc(N3CCN(Cc4ccccc4-c4ccc(Cl)cc4)CC3)cc2)cc1[N+](=O)[O-] [ABT 737] | 0.004 µM | 40 µM | < 0.00025 µM | < 0.00025 µM | 0.012 µM | > 12.5 µM |  | EC50 [7]: 0.013 µM; Activity [8]: inactive; Activity [9]: inactive; Activity [10]: >90% |
| Cc1ccc(CN(C(=O)N[C@@H](CS(=O)(=O)CC2CCCCC2)C(=O)O)C(=O)c2ccc(-c3ccccc3)cc2)cc1 | 0.46 µM | 10 µM | 0.62 µM | > 12.5 µM | > 12.5 µM | > 12.5 µM | > 12.5 µM |  |
| Cc1ccc(CN(C(=O)N[C@@H](CS(=O)(=O)Cc2ccccc2)C(=O)O)C(=O)c2ccc3c(c2)CCN(Cc2ccccc2-c2ccc(Cl)cc2)C3)cc1 | 0.17 µM | 5.3 µM | 0.133 µM | 0.066 µM | > 12.5 µM | > 12.5 µM | > 12.5 µM |  |
| CCCN(C(=O)N[C@@H](CSCc1ccccc1)C(=O)O)C(=O)c1ccc(-c2ccccc2)cc1 | 31 µM | 28 µM |  |  |  |  |  | EC50 [7]: > 25 µM; Activity ([14]; Mus musculus): inactive; Activity [15]: inactive; Activity [16]: inactive |
| Cc1ccc(CN(C(=O)N[C@@H](CSCc2ccccc2)C(=O)O)C(=O)c2ccc(-c3ccccc3)cc2)cc1 | 0.51 µM | 7.7 µM |  |  |  |  |  |  |
| Cc1ccc(CN(C(=O)N[C@@H](COCc2ccccc2)C(=O)O)C(=O)c2ccc(-c3ccccc3)cc2)cc1 | 0.38 µM | 11.8 µM |  |  |  |  |  |  |
| Cc1ccc(CN(C(=O)N[C@@H](CS(=O)(=O)Cc2ccccc2)C(=O)O)C(=O)c2ccc(-c3ccccc3)cc2)cc1 | 0.59 µM | 11.6 µM | 1.8 µM | > 12.5 µM | > 12.5 µM | > 12.5 µM | > 12.5 µM |  |
| Cc1ccc(CN(C(=O)N[C@@H](CSCc2ccccc2)C(=O)O)C(=O)c2ccc(-c3cccc(-c4ccccc4-c4ccc(Cl)cc4)c3)cc2)cc1 | 0.24 µM | 1.5 µM |  |  |  |  |  |  |
